The source made the active and inactive calls. The calls are words filed in the database; no cut-off is given here.
Columns and labels:
Rattus norvegicus [1] = experiment: Anti-inflammatory activity in DNBS-induced Sprague-Dawley rat colitis model assessed as DNBS-induced IL-1beta levels in colon at 1 mg/kg/day, ig for 6 days simulatneously with 6 days of DNBS-challenge by ELISA (reference value: 22.3 +/- 2.9 ng/mg); assay type: functional
Rattus norvegicus [2] = experiment: Anti-inflammatory activity in DNBS-induced Sprague-Dawley rat colitis model assessed as reduction in DNBS-induced increase in MPO levels in colon at 1 mg/kg/day, ig for 6 days simulatneously with 6 days of DNBS-challenge by ELISA; assay type: functional, organism-based
Outline: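 DNBS colitis (15 mg intrarectal in 50% ethanol) was treated by the intragastric route for 6 days from induction (1 mg/kg/day in 1% methylcellulose, or 12.5–50 mg/kg/day in olive oil). Colonic samples (30 mg) were taken adjacent and distal to the necrotic area, homogenized, and assayed for MPO by ELISA. Results are ng MPO per mg tissue, mean ± SEM, n = 10.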

Rattus norvegicus [3] = experiment: Anti-inflammatory activity in DNBS-induced Sprague-Dawley rat colitis model assessed as DNBS-induced TNFalpha levels in colon at 1 mg/kg/day, ig for 6 days simulatneously with 6 days of DNBS-challenge by ELISA (reference value: 5.9 +/- 0.6 pg/mg); assay type: functional
[4] = molecular target: NACHT, LRR and PYD domains-containing protein 3 (Mus musculus) (UniProt Q8R4B8); experiment: Inhibition of NLRP3 inflammasome in LPS-primed C57BL/6 mouse bone marrow derived macrophages assessed as reduction in ATP-induced pyroptosis at 100 to 250 nM preincubated for 1 hr followed by stimulation with ATP measured after 30 mins by LDH release assay
Chain of NACHT, LRR and PYD domains-containing protein 3 (Mus musculus) (Q8R4B8 whole entry, the tested form may be a part): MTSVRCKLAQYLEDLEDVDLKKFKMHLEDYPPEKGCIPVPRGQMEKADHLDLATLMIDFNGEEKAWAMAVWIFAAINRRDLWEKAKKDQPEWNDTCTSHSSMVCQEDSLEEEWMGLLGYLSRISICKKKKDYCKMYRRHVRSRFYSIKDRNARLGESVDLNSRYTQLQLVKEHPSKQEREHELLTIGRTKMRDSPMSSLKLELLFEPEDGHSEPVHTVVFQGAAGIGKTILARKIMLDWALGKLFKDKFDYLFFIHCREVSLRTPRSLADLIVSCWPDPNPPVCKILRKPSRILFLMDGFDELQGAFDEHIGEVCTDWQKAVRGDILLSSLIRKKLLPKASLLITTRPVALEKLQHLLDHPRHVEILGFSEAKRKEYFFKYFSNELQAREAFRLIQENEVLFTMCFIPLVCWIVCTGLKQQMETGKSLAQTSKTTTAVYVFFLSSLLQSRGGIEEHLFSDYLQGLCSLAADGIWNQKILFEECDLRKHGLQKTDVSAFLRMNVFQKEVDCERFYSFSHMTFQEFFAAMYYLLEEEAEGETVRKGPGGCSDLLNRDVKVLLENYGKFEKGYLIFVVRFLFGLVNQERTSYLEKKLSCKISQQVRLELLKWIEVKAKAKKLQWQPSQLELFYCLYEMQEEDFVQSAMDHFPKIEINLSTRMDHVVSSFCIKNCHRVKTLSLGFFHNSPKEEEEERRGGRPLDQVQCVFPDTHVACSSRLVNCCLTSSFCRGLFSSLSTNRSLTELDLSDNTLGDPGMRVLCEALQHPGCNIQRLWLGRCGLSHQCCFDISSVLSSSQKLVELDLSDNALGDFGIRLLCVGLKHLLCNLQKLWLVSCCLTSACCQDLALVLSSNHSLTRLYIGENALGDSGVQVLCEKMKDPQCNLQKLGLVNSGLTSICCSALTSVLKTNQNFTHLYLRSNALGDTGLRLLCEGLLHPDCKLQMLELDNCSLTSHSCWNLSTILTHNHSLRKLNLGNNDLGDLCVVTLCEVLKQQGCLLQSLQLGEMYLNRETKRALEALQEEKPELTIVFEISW
Outline: (§1)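 Bone marrow macrophages from C57BL/6 mice, differentiated with 20% L-cell medium, primed with LPS (1 µg/mL, 3 h). Test agent or vehicle was added for 1 h, then ATP (5 mM, 30 min) or nigericin (10 µM, 30 min). IL-1β in the medium was measured by ELISA. LDH in the medium was measured colorimetrically as % of total cellular LDH.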

Rattus norvegicus [5] = experiment: Antiinflammatory activity in DNBS-induced Sprague-Dawley rat colitis model assessed as DNBS-induced macroscopic damage score at 1 mg/kg/day, ig for 6 days simulatneously with 6 days of DNBS-challenge (reference value: 8.6 +/- 0.6); assay type: functional
Outline: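 After intrarectal DNBS (15 mg/0.25 mL 50% ethanol), dosing was intragastric for 6 days (0.2 mL olive oil; 1 mg/kg/day dose in 1% methylcellulose). The whole excised colon was scored for macroscopic damage on a 0–6 point scale by two blinded observers. Values are mean ± SEM, n = 10.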

Rattus norvegicus [6] = experiment: Antiinflammatory activity in DNBS-induced Sprague-Dawley rat colitis model assessed as reduction in DNBS-induced spleen weight increase by measuring increase in spleen weight at 1 mg/kg/day, ig administered as methylcellulose suspension for 6 days simulatneously with 6 days of DNBS-challenge measured daily during compound dosing (reference value: 39.3%); assay type: functional; set-up: scale not given: the % may be the effect or the level left
Outline: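 Spleen weight was used as an index of systemic inflammation. Rats had intrarectal DNBS (15 mg/0.25 mL 50% ethanol) and 6 days of intragastric dosing: 1 mg/kg/day in 1% methylcellulose, or 12.5–50 mg/kg/day in 0.2 mL olive oil. The spleen was weighed at sacrifice and expressed as percent increase versus control, n = 10.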

Rattus norvegicus [7] = experiment: Antiinflammatory activity in DNBS-induced Sprague-Dawley rat colitis model assessed as body weight recovery at 1 mg/kg/day, ig administered as methylcellulose suspension for 6 days simulatneously with 6 days of DNBS-challenge measured daily during compound dosing; assay type: functional, organism-based
Outline: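 Colitis was induced with intrarectal DNBS (15 mg in 0.25 mL 50% ethanol). Intragastric treatment ran 6 days from the day of induction: 1 mg/kg/day in 1% methylcellulose, or 12.5–50 mg/kg/day in olive oil. Body weight change (g) was recorded at the end of treatment, mean ± SEM, n = 10.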

[8] = molecular target: NACHT, LRR and PYD domains-containing protein 3 (Mus musculus) (UniProt Q8R4B8); experiment: Inhibition of NLRP3 inflammasome in LPS-primed C57BL/6 mouse bone marrow derived macrophages assessed as reduction in ATP-induced IL-1beta production at 10 to 250 nM preincubated for 1 hr followed by stimulation with ATP measured after 30 mins by ELISA
Outline: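 C57BL/6 bone marrow macrophages, differentiated with 20% L-cell medium, were primed with LPS (1 µg/mL, 3 h). They were then exposed to compound or vehicle for 1 h and stimulated with ATP (5 mM, 30 min). IL-1β released into the medium was measured by ELISA.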

[9] = molecular target: NACHT, LRR and PYD domains-containing protein 3 (Mus musculus) (UniProt Q8R4B8); experiment: Inhibition of NLRP3 inflammasome in LPS-primed C57BL/6 mouse bone marrow derived macrophages assessed as reduction in nigericin-induced pyroptosis at 100 to 250 nM preincubated for 1 hr followed by […] measured after 30 mins by LDH release assay; outline: as §1
Rattus norvegicus [10] = experiment: Toxicity in Sprague-Dawley rat assessed as body weight loss at 1 mg/kg/day, ig; assay type: organism-based; details: in vivo, po
Outline: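 Rats received intrarectal DNBS (15 mg in 0.25 mL 50% ethanol) or none. Dosing was intragastric for 6 days from induction: compound 12.5–50 mg/kg/day in 0.2 mL olive oil, or dexamethasone 1 mg/kg/day in 0.2 mL 1% methylcellulose. Body weight change was recorded at end; n = 10, mean ± SEM.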

[11] = molecular target: NACHT, LRR and PYD domains-containing protein 3 (Mus musculus) (UniProt Q8R4B8); experiment: Inhibition of NLRP3 inflammasome in LPS-primed C57BL/6 mouse bone marrow derived macrophages assessed as reduction in nigericin-induced IL-1beta production at 10 to 250 nM preincubated for 1 hr followed by stimulation with nigericin measured after 30 mins by ELISA; outline: as §1

inhibition [4]: Active | inhibition [8]: inactive | inhibition [9]: Active | inhibition [11]: inactive
Structure (SMILES): C[C@@H]1C[C@H]2[C@@H]3CCC4=CC(=O)C=C[C@]4(C)[C@@]3(F)[C@@H](O)C[C@]2(C)[C@@]1(O)C(=O)CO [DEXAMETHASONE]
Activity (Rattus norvegicus [1]): 6.7 ng/mg | Activity (Rattus norvegicus [2]): Active | Activity (Rattus norvegicus [3]): 2.2 pg/mg | Activity_index (Rattus norvegicus [5]): 2 | Activity (Rattus norvegicus [6]): 1.6% | Activity (Rattus norvegicus [7]): inactive | Activity (Rattus norvegicus [10]): Toxic
